Assay results reported in ChEMBL document CHEMBL2375313, “Synthesis, in vitro antitumor evaluation and DNA-binding study of novel tetrahydroquinolines and some derived tricyclic and tetracyclic ring systems” (Eur J Med Chem, 2013).
In brackets after ≈: the same amount, converted by molar mass. Activity calls are given as the source filed them. The rule behind the calls is not given here.

Key:
HOP-92 = experiment: Cytotoxicity against human HOP92 cells assessed as growth inhibition at 10 uM after 48 hrs by sulphorhodamine B assay; type: functional; settings: HOP-92, 48 h, read-out: GI
Method in brief: (§1)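 NCI-60 one-dose screen per the NCI Drug Evaluation Branch protocol. Cells given a single 10 µM concentration with 48 h continuous exposure. Growth estimated by sulphorhodamine B protein assay. Result expressed as percentage growth inhibition relative to untreated growth.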

NCI-H23 = experiment: Cytotoxicity against human NCI-H23 cells assessed as growth inhibition at 10 uM after 48 hrs by sulphorhodamine B assay; type: functional; settings: NCI-H23, 48 h, read-out: GI; method in brief: as §1
A549 = experiment: Cytotoxicity against human A549 cells assessed as growth inhibition at 10 uM after 48 hrs by sulphorhodamine B assay; type: functional; settings: A549, 48 h, read-out: GI; method in brief: as §1
[1] = Displacement of methyl green from DNA (unknown origin) after 24 hrs
Method in brief: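 DNA-methyl green complex was stirred in 0.05 M Tris-HCl pH 7.5 with 7.5 mmol MgSO4 at 37 °C for 24 h. Compound was dried down from EtOH in tubes and the DNA-methyl green solution added. A630 was read initially and after 24 h dark incubation at room temperature, corrected and normalized to untreated complex. IC50 is the concentration giving a 50% absorbance decrease; mean ± SD, n = 6.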

[2] = Binding affinity to DNA (unknown origin) at 5 mg/mL by RP-TLC plate analysis
Method in brief: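 Reversed-phase C18 TLC plates pre-developed in methanol/water 8:2. Compound spotted at origin (5 mg/mL in methanol), then DNA (1 mg/mL in water/methanol 8:2) applied at the same spot. Plates developed in the same eluent; DNA located by anisaldehyde spray (blue). Ethidium bromide as positive control.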

NCI/ADR-RES = experiment: Cytotoxicity against human NCI/ADR-RES cells assessed as growth inhibition at 10 uM after 48 hrs by sulphorhodamine B assay; type: functional; settings: read-out: GI; method in brief: as §1
SNB-75 = experiment: Cytotoxicity against human SNB75 cells assessed as growth inhibition at 10 uM after 48 hrs by sulphorhodamine B assay; type: functional; settings: SNB-75, 48 h, read-out: GI; method in brief: as §1
U-251 = experiment: Cytotoxicity against human U251 cells assessed as growth inhibition at 10 uM after 48 hrs by sulphorhodamine B assay; type: functional; settings: U-251, 48 h, read-out: GI; method in brief: as §1
SNB-19 = experiment: Cytotoxicity against human SNB19 cells assessed as growth inhibition at 10 uM after 48 hrs by sulphorhodamine B assay; type: functional; settings: SNB-19, 48 h, read-out: GI; method in brief: as §1
DU-145 = experiment: Cytotoxicity against human DU145 cells assessed as growth inhibition at 10 uM after 48 hrs by sulphorhodamine B assay; type: functional; settings: DU-145, 48 h, read-out: GI; method in brief: as §1
SF-268 = experiment: Cytotoxicity against human SF268 cells assessed as growth inhibition at 10 uM after 48 hrs by sulphorhodamine B assay; type: functional; settings: SF-268, 48 h, read-out: GI; method in brief: as §1
PC-3 = experiment: Cytotoxicity against human PC3 cells assessed as growth inhibition at 10 uM after 48 hrs by sulphorhodamine B assay; type: functional; settings: PC-3, 48 h, read-out: GI; method in brief: as §1
UACC-62 = experiment: Cytotoxicity against human UACC62 cells assessed as growth inhibition at 10 uM after 48 hrs by sulphorhodamine B assay; type: functional; settings: UACC-62, 48 h, read-out: GI; method in brief: as §1
SK-MEL-5 = experiment: Cytotoxicity against human SK-MEL-5 cells assessed as growth inhibition at 10 uM after 48 hrs by sulphorhodamine B assay; type: functional; settings: SK-MEL-5, 48 h, read-out: GI; method in brief: as §1
LOX IMVI = experiment: Cytotoxicity against human LOXIMVI cells assessed as growth inhibition at 10 uM after 48 hrs by sulphorhodamine B assay; type: functional; settings: read-out: GI; method in brief: as §1
CAKI-1 = experiment: Cytotoxicity against human Caki1 cells assessed as growth inhibition at 10 uM after 48 hrs by sulphorhodamine B assay; type: functional; settings: CAKI-1, 48 h, read-out: GI; method in brief: as §1
ACHN = experiment: Cytotoxicity against human ACHN cells assessed as growth inhibition at 10 uM after 48 hrs by sulphorhodamine B assay; type: functional; settings: read-out: GI; method in brief: as §1
RPMI-8226 = experiment: Cytotoxicity against human RPMI8226 cells assessed as growth inhibition at 10 uM after 48 hrs by sulphorhodamine B assay; type: functional; settings: RPMI-8226, 48 h, read-out: GI; method in brief: as §1
MOLT-4 = experiment: Cytotoxicity against human MOLT4 cells assessed as growth inhibition at 10 uM after 48 hrs by sulphorhodamine B assay; type: functional; settings: MOLT-4, 48 h, read-out: GI; method in brief: as §1
K562 = experiment: Cytotoxicity against human K562 cells assessed as growth inhibition at 10 uM after 48 hrs by sulphorhodamine B assay; type: functional; settings: K562, 48 h, read-out: GI; method in brief: as §1
HL-60(TB) = experiment: Cytotoxicity against human HL-60(TB) cells assessed as growth inhibition at 10 uM after 48 hrs by sulphorhodamine B assay; type: functional; settings: HL-60, 48 h, read-out: GI
Method in brief: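 NCI-60 one-dose primary screen run to the Drug Evaluation Branch protocol. Cells are exposed to a single 10 µM concentration for 48 h continuously, and growth is read by SRB protein assay. Data are reported as percent growth of treated cells, expressed as % growth inhibition.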

SK-OV-3 = experiment: Cytotoxicity against human SKOV3 cells assessed as growth inhibition at 10 uM after 48 hrs by sulphorhodamine B assay; type: functional; settings: SK-OV-3, 48 h, read-out: GI; method in brief: as §1
CCRF-CEM = experiment: Cytotoxicity against human CCRF-CEM cells assessed as growth inhibition at 10 uM after 48 hrs by sulphorhodamine B assay; type: functional; settings: read-out: GI; method in brief: as §1
OVCAR-5 = experiment: Cytotoxicity against human OVCAR5 cells assessed as growth inhibition at 10 uM after 48 hrs by sulphorhodamine B assay; type: functional; settings: OVCAR-5, 48 h, read-out: GI; method in brief: as §1
OVCAR-4 = experiment: Cytotoxicity against human OVCAR4 cells assessed as growth inhibition at 10 uM after 48 hrs by sulphorhodamine B assay; type: functional; settings: OVCAR-4, 48 h, read-out: GI; method in brief: as §1
Hs-578T = experiment: Cytotoxicity against human Hs578T cells assessed as growth inhibition at 10 uM after 48 hrs by sulphorhodamine B assay; type: functional; settings: read-out: GI; method in brief: as §1
NCI-H522 = experiment: Cytotoxicity against human NCI-H522 cells assessed as growth inhibition at 10 uM after 48 hrs by sulphorhodamine B assay; type: functional; settings: NCI-H522, 48 h, read-out: GI; method in brief: as §1
HT-29 = experiment: Cytotoxicity against human HT-29 cells assessed as growth inhibition at 10 uM after 48 hrs by sulphorhodamine B assay; type: functional; settings: HT-29, 48 h, read-out: GI; method in brief: as §1
MCF7 = experiment: Cytotoxicity against human MCF7 cells assessed as growth inhibition at 10 uM after 48 hrs by sulphorhodamine B assay; type: functional; settings: MCF7, 48 h, read-out: GI; method in brief: as §1
MDA-MB-435 = experiment: Cytotoxicity against human MDA-MB-435 cells assessed as growth inhibition at 10 uM after 48 hrs by sulphorhodamine B assay; type: functional; settings: MDA-MB-435, 48 h, read-out: GI; method in brief: as §1
HCT-15 = experiment: Cytotoxicity against human HCT15 cells assessed as growth inhibition at 10 uM after 48 hrs by sulphorhodamine B assay; type: functional; settings: HCT-15, 48 h, read-out: GI; method in brief: as §1
MDA-MB-468 = experiment: Cytotoxicity against human MDA-MB-468 cells assessed as growth inhibition at 10 uM after 48 hrs by sulphorhodamine B assay; type: functional; settings: MDA-MB-468, 48 h, read-out: GI; method in brief: as §1

With `CCSc1nc(N)c2c(-c3ccc(Cl)cc3)c3c(nc2n1)C(C)CCC3` (centres undefined) the inhibition of growth at 10 µM (HOP-92) was 35.2%, the inhibition of growth at 10 µM (NCI-H23) was 15.3% and the inhibition of growth at 10 µM (A549) was 18.1%. For the same compound, the IC50 [1] was 0.127 µg/mL (≈ 0.33 µM), the Activity [2] was “Active” and the inhibition of growth at 10 µM (NCI/ADR-RES) was 12.8%. For the same compound, the inhibition of growth at 10 µM (SNB-75) was 33%, the inhibition of growth at 10 µM (U-251) was 13.6% and the inhibition of growth at 10 µM (SNB-19) was < 10%. The inhibition of growth at 10 µM (DU-145) was < 10%, the inhibition of growth at 10 µM (SF-268) was < 10% and the inhibition of growth at 10 µM (PC-3) was 25.3%. The inhibition of growth at 10 µM (UACC-62) was 21.8%, the inhibition of growth at 10 µM (SK-MEL-5) was < 10% and the inhibition of growth at 10 µM (LOX IMVI) was < 10%. The inhibition of growth at 10 µM (CAKI-1) was < 10%, the inhibition of growth at 10 µM (ACHN) was 30.8% and the inhibition of growth at 10 µM (RPMI-8226) was 33.8%. The inhibition of growth at 10 µM (MOLT-4) was 32.5%, the inhibition of growth at 10 µM (K562) was 32.4% and the inhibition of growth at 10 µM (HL-60(TB)) was < 10%. The inhibition of growth at 10 µM (SK-OV-3) was 15.2%, the inhibition of growth at 10 µM (CCRF-CEM) was 28.4% and the inhibition of growth at 10 µM (OVCAR-5) was 12.3%. It also gave an inhibition of growth at 10 µM (OVCAR-4) of 26.8%, an inhibition of growth at 10 µM (Hs-578T) of 14.2% and an inhibition of growth at 10 µM (NCI-H522) of 21.9%. The inhibition of growth at 10 µM (HT-29) was 27.7%, the inhibition of growth at 10 µM (MCF7) was < 10% and the inhibition of growth at 10 µM (MDA-MB-435) was 14.5%. The inhibition of growth at 10 µM (HCT-15) was 18.8% and the inhibition of growth at 10 µM (MDA-MB-468) was 30.8%.
`CC1CCCc2c1nc1nc(SCC(=O)c3ccccc3)nc(N)c1c2-c1ccc(Cl)cc1` (centres undefined) showed an inhibition of growth at 10 µM (HOP-92) of 90%, an inhibition of growth at 10 µM (NCI-H23) of 24.7% and an inhibition of growth at 10 µM (A549) of 17.6%. For the same compound, the IC50 [1] was 0.061 µg/mL (≈ 0.128 µM), the Activity [2] was “Active” and the inhibition of growth at 10 µM (NCI/ADR-RES) was 12.8%. For the same compound, the inhibition of growth at 10 µM (SNB-75) was < 10%, the inhibition of growth at 10 µM (U-251) was 21.5% and the inhibition of growth at 10 µM (SNB-19) was < 10%. The inhibition of growth at 10 µM (DU-145) was 17%, the inhibition of growth at 10 µM (SF-268) was 23.7% and the inhibition of growth at 10 µM (PC-3) was 66.8%. It also gave an inhibition of growth at 10 µM (UACC-62) of 70.8%, an inhibition of growth at 10 µM (SK-MEL-5) of 67% and an inhibition of growth at 10 µM (LOX IMVI) of 14.6%. For the same compound, the inhibition of growth at 10 µM (CAKI-1) was 11.8%, the inhibition of growth at 10 µM (ACHN) was 29.3% and the inhibition of growth at 10 µM (RPMI-8226) was 69.2%. The inhibition of growth at 10 µM (MOLT-4) was 44.6%, the inhibition of growth at 10 µM (K562) was 27.7% and the inhibition of growth at 10 µM (HL-60(TB)) was 22%. For the same compound, the inhibition of growth at 10 µM (SK-OV-3) was < 10%, the inhibition of growth at 10 µM (CCRF-CEM) was 60.1% and the inhibition of growth at 10 µM (OVCAR-5) was 10%. It also gave an inhibition of growth at 10 µM (OVCAR-4) of 20%, an inhibition of growth at 10 µM (Hs-578T) of 38.2% and an inhibition of growth at 10 µM (NCI-H522) of 17.5%. It also gave an inhibition of growth at 10 µM (HT-29) of 21.5%, an inhibition of growth at 10 µM (MCF7) of 30% and an inhibition of growth at 10 µM (MDA-MB-435) of 13%. For the same compound, the inhibition of growth at 10 µM (HCT-15) was 71.5% and the inhibition of growth at 10 µM (MDA-MB-468) was 22.9%.
